Test results from PMC9292928 (British Journal of Pharmacology, 2021).
Entries after “also recorded” stand apart in the source; their conditions may differ. Where two headings read alike, the source gives them in different places.

What was measured:
[1] = system: hyperthermia‐induced seizures in Scn1a +/− mice; conditions: cited from earlier work
[2] = system: hyperthermia‐induced seizures in Scn1a +/− mice; assay: Hyperthermia-induced seizures in Scn1a+/− mice; type: in vivo, mouse; conditions: for Effective (anticonvulsant) dose against hyperthermia-induced seizures: i.p.
In short: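 Male and female Scn1a+/− F1 mice (congenic 129S6 heterozygotes × C57BL/6J), P14–16, got a single i.p. dose of vehicle or test compound, n = 12–18. Pretreatment time was set per compound from time-to-peak data (15–120 min), with matched vehicle controls. A rectal probe went in 15 min before, followed by 5-min acclimation. Core temperature was raised 0.5°C every 2 min until the first clonic convulsion with loss of posture, or to 42.5°C held 3 min. Thresholds were compared by log-rank Mantel–Cox.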

[3] = Solubility of dosing preparations; type: physicochemical; conditions: for State of dosing preparation: ethanol:Tween 80:saline (1:1:18), 10 ml·kg−1, CBGV 100, CBDV 60, CBG 30 mg·kg−1; for Aqueous solubility: reason for not testing 100 mg·kg−1
[4] = system: spontaneous GTCS and survival of Scn1a +/− mice; assay: Spontaneous seizures; type: in vivo, mouse
In short: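 Male and female Scn1a+/− mice were primed with one hyperthermia-induced seizure at P18. They were cooled on a pad to a 37°C core temperature at the onset of clonic convulsion. Test compound was then given subchronically in chow. Spontaneous GTCS were counted blind from continuous video over 60 h, and dosing continued to P30 for survival. Seizure-free proportion was analysed by Fisher's exact test; frequency by one-way ANOVA with Dunnett's test.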

[5] = system: 6‐Hz threshold test, Swiss male mice; assay: 6-Hz threshold test; type: in vivo, mouse; conditions: n = 12; for CC50 vs vehicle, 6-Hz threshold test: 45 min pretreatment
[6] = Plasma concentrations in experimental Scn1a+/− mice; type: in vivo, mouse
In short: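 Acute cohorts (n = 5–10) were anaesthetised with isoflurane directly after the hyperthermia protocol, and whole blood was taken by cardiac puncture. Plasma was stored at −80°C. Subchronic cohorts received drug orally in chow, with plasma collected on P31 within 30 min of lights on. Clobazam pretreatment was 30 min and test compound pretreatment 45 min before the hyperthermia time point.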

[7] = system: 168 GPCRs and 74 orphan GPCRs; assay: Eurofins DiscoverX PathHunter β-arrestin GPCR screen; type: cell-based; conditions: 3 μM
[8] = target: cannabinoid CB1 receptor (Homo sapiens, UniProt P21554); assay: Eurofins DiscoverX PathHunter β-arrestin GPCR screen, CB1; type: cell-based; conditions: 3 μM
Chain of cannabinoid CB1 receptor (P21554 whole entry): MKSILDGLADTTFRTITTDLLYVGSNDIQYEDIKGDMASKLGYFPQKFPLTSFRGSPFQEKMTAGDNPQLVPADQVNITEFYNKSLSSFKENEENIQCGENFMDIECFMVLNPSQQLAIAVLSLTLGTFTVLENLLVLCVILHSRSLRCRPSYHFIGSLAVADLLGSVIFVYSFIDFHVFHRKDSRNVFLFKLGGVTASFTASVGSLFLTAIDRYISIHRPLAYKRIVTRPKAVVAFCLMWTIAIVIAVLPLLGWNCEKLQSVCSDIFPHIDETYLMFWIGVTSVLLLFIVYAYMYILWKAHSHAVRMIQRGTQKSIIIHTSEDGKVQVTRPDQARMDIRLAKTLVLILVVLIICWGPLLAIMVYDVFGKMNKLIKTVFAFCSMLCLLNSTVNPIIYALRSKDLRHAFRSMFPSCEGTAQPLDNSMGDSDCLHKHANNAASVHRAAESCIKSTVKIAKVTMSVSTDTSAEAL

[9] = target: cannabinoid CB2 receptor (Homo sapiens, UniProt P34972); assay: Eurofins DiscoverX PathHunter β-arrestin GPCR screen, CB2; type: cell-based; conditions: 3 μM
Chain of cannabinoid CB2 receptor (P34972 whole entry): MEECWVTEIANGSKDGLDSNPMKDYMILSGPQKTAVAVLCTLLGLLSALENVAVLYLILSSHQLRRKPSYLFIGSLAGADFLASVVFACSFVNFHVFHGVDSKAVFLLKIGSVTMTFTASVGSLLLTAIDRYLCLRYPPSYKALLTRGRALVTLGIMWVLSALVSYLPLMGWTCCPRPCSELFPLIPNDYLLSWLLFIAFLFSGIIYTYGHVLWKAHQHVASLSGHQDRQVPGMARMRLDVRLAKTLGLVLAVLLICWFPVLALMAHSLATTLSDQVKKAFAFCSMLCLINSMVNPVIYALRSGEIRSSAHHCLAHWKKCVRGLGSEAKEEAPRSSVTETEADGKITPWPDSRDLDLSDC

[10] = target: T1, GPR55 (Homo sapiens, UniProt Q9Y2T6); assay: Eurofins DiscoverX PathHunter β-arrestin GPCR screen, GPR55; type: cell-based; conditions: 3 μM
T1 sequence (Q9Y2T6 whole entry): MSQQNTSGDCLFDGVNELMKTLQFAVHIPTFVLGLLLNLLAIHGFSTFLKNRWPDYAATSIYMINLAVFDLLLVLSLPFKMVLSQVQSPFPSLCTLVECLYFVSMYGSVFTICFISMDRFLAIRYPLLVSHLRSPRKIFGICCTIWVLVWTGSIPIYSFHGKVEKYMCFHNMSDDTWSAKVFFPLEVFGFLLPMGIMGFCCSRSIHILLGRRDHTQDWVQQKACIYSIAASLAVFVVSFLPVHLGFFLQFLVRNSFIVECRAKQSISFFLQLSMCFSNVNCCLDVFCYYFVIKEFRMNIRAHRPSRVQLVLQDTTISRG

[11] = target: T1, GPR55; assay: GPR55 ERK phosphorylation assay in HEK293 cells; type: cell-based; conditions: for EC80 concentration for GPR55 activation (pERK): agonist alone
[12] = target: human TRPV1 (Homo sapiens, UniProt Q8NER1); assay: TRPV1 intracellular calcium assay; type: cell-based
Chain of human TRPV1 (Q8NER1 whole entry): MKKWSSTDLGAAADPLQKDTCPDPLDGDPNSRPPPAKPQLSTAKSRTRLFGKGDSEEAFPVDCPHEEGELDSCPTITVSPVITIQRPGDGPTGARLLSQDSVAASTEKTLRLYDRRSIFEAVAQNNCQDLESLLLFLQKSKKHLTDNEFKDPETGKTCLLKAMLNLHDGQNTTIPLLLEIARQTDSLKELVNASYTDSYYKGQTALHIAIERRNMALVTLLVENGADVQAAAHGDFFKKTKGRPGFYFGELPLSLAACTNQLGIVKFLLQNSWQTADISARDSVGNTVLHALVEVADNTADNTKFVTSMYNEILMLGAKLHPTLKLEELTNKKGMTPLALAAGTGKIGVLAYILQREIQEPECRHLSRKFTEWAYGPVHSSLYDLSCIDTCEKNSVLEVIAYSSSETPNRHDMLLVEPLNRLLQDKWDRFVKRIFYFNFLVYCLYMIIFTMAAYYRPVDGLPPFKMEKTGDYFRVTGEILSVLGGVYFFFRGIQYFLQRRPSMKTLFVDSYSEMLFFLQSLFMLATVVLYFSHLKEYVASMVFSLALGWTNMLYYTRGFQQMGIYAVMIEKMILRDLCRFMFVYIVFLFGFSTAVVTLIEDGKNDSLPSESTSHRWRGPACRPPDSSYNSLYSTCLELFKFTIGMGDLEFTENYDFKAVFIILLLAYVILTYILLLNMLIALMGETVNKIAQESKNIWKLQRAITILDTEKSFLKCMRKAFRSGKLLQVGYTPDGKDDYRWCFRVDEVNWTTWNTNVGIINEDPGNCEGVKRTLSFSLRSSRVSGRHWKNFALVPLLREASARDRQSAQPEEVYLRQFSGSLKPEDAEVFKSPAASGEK

[13] = target: T2, concatenated human γ2–β2–α1–β2–α1 GABA receptor (Homo sapiens, UniProt P14867+P18507+P47870); assay: Two-electrode voltage clamp, GABA-evoked currents in Xenopus oocytes; type: cell-based
T2 sequence (P14867 28-456): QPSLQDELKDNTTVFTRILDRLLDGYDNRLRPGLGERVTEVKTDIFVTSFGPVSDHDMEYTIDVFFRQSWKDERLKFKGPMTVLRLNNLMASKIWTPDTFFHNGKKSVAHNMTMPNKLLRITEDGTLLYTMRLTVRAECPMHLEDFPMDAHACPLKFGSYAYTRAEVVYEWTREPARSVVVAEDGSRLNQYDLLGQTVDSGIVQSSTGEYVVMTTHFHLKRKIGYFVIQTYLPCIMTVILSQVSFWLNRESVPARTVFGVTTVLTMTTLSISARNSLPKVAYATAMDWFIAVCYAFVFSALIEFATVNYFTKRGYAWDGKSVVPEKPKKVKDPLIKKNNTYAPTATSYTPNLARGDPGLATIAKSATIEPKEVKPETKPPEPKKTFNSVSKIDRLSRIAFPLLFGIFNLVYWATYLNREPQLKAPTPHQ
T2 sequence (P47870 26-512): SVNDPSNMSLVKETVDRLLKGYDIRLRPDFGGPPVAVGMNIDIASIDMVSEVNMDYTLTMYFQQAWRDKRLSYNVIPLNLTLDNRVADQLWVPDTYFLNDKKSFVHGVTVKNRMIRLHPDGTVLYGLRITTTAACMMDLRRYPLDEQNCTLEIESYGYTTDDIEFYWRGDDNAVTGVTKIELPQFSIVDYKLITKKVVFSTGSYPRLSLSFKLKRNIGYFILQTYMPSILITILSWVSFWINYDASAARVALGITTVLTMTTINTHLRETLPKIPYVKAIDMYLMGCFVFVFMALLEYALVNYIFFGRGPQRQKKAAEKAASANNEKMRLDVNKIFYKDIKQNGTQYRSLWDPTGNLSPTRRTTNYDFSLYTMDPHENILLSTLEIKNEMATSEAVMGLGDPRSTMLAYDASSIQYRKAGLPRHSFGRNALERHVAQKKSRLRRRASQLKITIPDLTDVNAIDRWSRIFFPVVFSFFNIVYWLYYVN
T2 sequence (P18507 40-475): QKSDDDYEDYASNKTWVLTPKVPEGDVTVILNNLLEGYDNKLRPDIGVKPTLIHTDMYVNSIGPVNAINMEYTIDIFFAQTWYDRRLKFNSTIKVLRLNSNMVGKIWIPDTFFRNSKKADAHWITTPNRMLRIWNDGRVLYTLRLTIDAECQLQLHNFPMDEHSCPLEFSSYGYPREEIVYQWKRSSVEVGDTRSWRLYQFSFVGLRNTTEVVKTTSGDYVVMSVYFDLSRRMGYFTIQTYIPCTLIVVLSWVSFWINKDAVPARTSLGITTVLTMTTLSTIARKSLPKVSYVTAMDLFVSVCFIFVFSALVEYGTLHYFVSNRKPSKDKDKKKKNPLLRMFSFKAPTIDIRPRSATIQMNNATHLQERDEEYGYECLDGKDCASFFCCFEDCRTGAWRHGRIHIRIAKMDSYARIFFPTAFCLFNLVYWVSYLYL
In short: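 Two-electrode voltage clamp used Xenopus oocytes expressing concatenated human γ2–β2–α1–β2–α1 receptors. GABA (15 μM) was applied three times with 7–12 min washout, and currents were normalised to the mean of the last two applications. Preincubation was 60 s. Per cent modulation came from a published equation, and the Hill equation fit gave Imax and EC50, n = 5.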

[14] = target: T2, concatenated human γ2–β2–α1–β2–α1 GABA receptor; assay: GABAA receptor desensitization assay in Xenopus oocytes; type: cell-based; conditions: 10 μM CBGA, 180-s preincubation, 1 mM GABA; 103 ± 3% without preincubation
[15] = ref Anderson, Low, et al., 2019; cited from earlier work
[16] = system: MES‐induced seizures; conditions: ref Hawkins et al., 2017; Luszczki et al., 2003; Miller et al., 1986; cited from earlier work
[17] = system: Scn1a +/− mice; conditions: ref Hawkins et al., 2017; Luszczki et al., 2003; Miller et al., 1986; cited from earlier work
[18] = system: MES threshold test, Swiss male mice; assay: Maximal electroshock; type: in vivo, mouse; conditions: 300 mg·kg−1, 15 min prior, n = 12
In short: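 Swiss male mice, n = 12; the positive control was given 15 min before shock. Corneal electroshocks were 60 Hz, 0.4 s, 0.5-ms rectangular pulses, starting at 50 mA. A blinded observer scored GTCS with full hindlimb extension (hindlimbs at 180° to torso).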

[19] = system: pentylenetetrazole (PTZ)‐induced seizures; conditions: ref Hill et al., 2010; cited from earlier work
[20] = Scn1a+/− mice, ref Anderson et al., 2021
[21] = 30 mg·kg−1 single i.p., Scn1a+/− mice P14–16
[22] = 100 mg·kg−1 single i.p., Scn1a+/− mice P14–16
[23] = over all doses tested, single i.p., Scn1a+/− mice P14–16
[24] = acute i.p., CBGA 30 mg·kg−1 + clobazam 1 mg·kg−1

## CCCCCc1cc2c(c(O)c1C(=O)O)C=CC(C)(CCC=C(C)C)O2 (stereo not drawn) [CBCA, cannabichromenic acid]
[1]; [20]
  Effect against hyperthermia-induced seizures: anticonvulsant effects

## CCCc1cc2c(c(O)c1C(=O)O)C=CC(C)(CCC=C(C)C)O2 (stereo not drawn) [CBCVA, cannabichromevarinic acid]
[1]; [20]
  Effect against hyperthermia-induced seizures: anticonvulsant effects

## C=C(C)[C@@H]1CCC(C)=C[C@H]1c1c(O)cc(CCCCC)cc1O [CBD, cannabidiol]
[1]; 100 mg·kg−1, ref Anderson, Absalom, et al., 2019, Anderson et al., 2020, Kaplan et al., 2017
  Effect against hyperthermia-induced seizures: anticonvulsant

## C=C(C)[C@@H]1CCC(C)=C[C@H]1c1c(O)cc(CCC)cc1O [CBDV, cannabidivarin]
[2]; [21]
  Temperature threshold for GTCS induced by hyperthermia vs vehicle: increase in GTCS temperature threshold
[3]
  State of dosing preparation: near solubility limits
  Aqueous solubility: poor aqueous solubility

## C=C(C)[C@@H]1CCC(C)=C[C@H]1c1c(O)cc(CCC)c(C(=O)O)c1O [CBDVA, cannabidivarinic acid]
[2]; [22]
  Temperature threshold for GTCS induced by hyperthermia vs vehicle: significantly elevated
[2]; Scn1a+/− mice
  Effective (anticonvulsant) dose against hyperthermia-induced seizures: 100 mg/kg

## CCCCCc1cc(O)c(C/C=C(\C)CCC=C(C)C)c(O)c1 [CBG, cannabigerol]
[2]; 0.3 mg·kg−1 i.p., n = 12–18 per group
  Mice seizure free (protected from GTCS): four
[2]; [23]
  Temperature threshold for GTCS induced by hyperthermia vs vehicle: Neither cannabigerol (CBG) nor cannabigerivarin (CBGV) affected thresholds
[3]
  State of dosing preparation: near solubility limits
  Aqueous solubility: poor aqueous solubility

## CCCCCc1cc(O)c(C/C=C(\C)CCC=C(C)C)c(O)c1C(=O)O [CBGA, cannabigerolic acid]
[2]; [21]
  Temperature threshold for GTCS induced by hyperthermia vs vehicle: anticonvulsant; also recorded: significantly elevated
[2]; [22]
  Temperature threshold for GTCS induced by hyperthermia vs vehicle: anticonvulsant
[2]; Scn1a+/− mice
  Effective (anticonvulsant) dose against hyperthermia-induced seizures: 30 mg/kg
[2]; [23]
  Temperature threshold for GTCS induced by hyperthermia vs vehicle: dose‐dependently increased
[4]; 2500 mg·kg−1 chow, oral subchronic, 60-h recording
  Spontaneous GTCS frequency: significantly increased
[4]; 1400 and 2500 mg·kg−1 chow, oral
  Survival to P30 relative to controls: did not differ
[4]; 1400 and 2500 mg·kg−1 chow, oral subchronic, 60-h recording
  Proportion of mice experiencing GTCS during observation period: Neither dose of CBGA affected
[5]; 10 mg·kg−1 i.p.
  CC50 vs vehicle, 6-Hz threshold test: significantly lower
[5]; 30 mg·kg−1 i.p.
  CC50 vs vehicle, 6-Hz threshold test: significantly lower
[5]; 100 mg·kg−1 i.p.
  CC50 vs vehicle, 6-Hz threshold test: did not differ from vehicle
[6]; [24]
  Plasma concentration of CBGA on cotreatment with clobazam: significantly increased
[6]; subchronic, chow
  Plasma CBGA concentrations on cotreatment with clobazam: no effect
[7]
  Agonist or antagonist activity at 242 GPCRs: No agonist or antagonist activity
[8]
  Effect at cannabinoid CB1 receptor: did not affect
[9]
  Effect at cannabinoid CB2 receptor: did not affect
[10]
  Agonist activity at GPR55: not an agonist
[11]; IC50, inhibition of GPR55 activation, rounded value of the discussion
  IC50: ~5 µM
[11]; IC50, inhibition of LPI-mediated GPR55 activity (pERK), LPI 4 μM (EC80)
  IC50: 5.7 µM
[11]; IC50, inhibition of ML-186-mediated GPR55 activity (pERK), ML-186 0.45 μM (EC80)
  IC50: 4.8 µM
[11]; ML-186 concentration–response curves with varying CBGA
  Mode of antagonism at GPR55: non‐competitive antagonist
[12]
  IC50: 22 µM
[12]; 30 and 100 μM CBGA, wildtype and TRPV1-expressing cells
  Non-specific calcium influx: non‐specific increase in intracellular calcium
[12]; calcium influx
  Agonist activity at TRPV1: did not display agonist activity
[13]; 30 μM CBGA, GABA 15 μM
  Modulation of GABA-evoked currents at high concentration: substantially reduced
[13]; EC50, positive modulation of GABA-evoked currents, GABA 15 μM
  EC50: 0.91 µM
[13]; read-out: Maximum modulation of GABA-evoked peak currents (E max)
  Emax: 271 ± 40%
[14]
  Peak GABA current after preincubation (percentage of GABA response): 31 ± 11%
[15]
  Brain penetration: 2%
  Brain–plasma ratio: 0.02

## CCCc1cc(O)c(C/C=C(\C)CCC=C(C)C)c(O)c1 [CBGV, cannabigerivarin]
[2]; [23]
  Temperature threshold for GTCS induced by hyperthermia vs vehicle: Neither cannabigerol (CBG) nor cannabigerivarin (CBGV) affected thresholds
[3]
  State of dosing preparation: suspension

## CCCc1cc(O)c(C/C=C(\C)CCC=C(C)C)c(O)c1C(=O)O [CBGVA, cannabigerovarinic acid]
[2]; [22]
  Temperature threshold for GTCS induced by hyperthermia vs vehicle: significantly elevated
[2]; Scn1a+/− mice
  Effective (anticonvulsant) dose against hyperthermia-induced seizures: 100 mg/kg

## Nc1nnc(-c2cccc(Cl)c2Cl)c(N)n1 [Lamotrigine]
[16]
  Effect against MES-induced seizures: anticonvulsant
[17]
  Effect on seizures in Scn1a+/− mice: proconvulsant

## COc1ccc(S(=O)(=O)N2CCOCC2)cc1NC(=O)c1cc2c(s1)CCCC2 [ML‐186, reference compound]
[11]
  EC80 concentration for GPR55 activation (pERK): 0.45 μM

## O=C1CC(=O)N(c2ccccc2)c2cc(Cl)ccc2N1 [N‐desmethylclobazam]
[6]; [24]
  Plasma concentrations of N-desmethylclobazam on CBGA co-administration: reduced
[6]; subchronic, chow
  Plasma concentrations of N-desmethylclobazam when clobazam combined with CBGA: significantly lower

## CN1C(=O)CC(=O)N(c2ccccc2)c2cc(Cl)ccc21 [clobazam, reference compound]
[2]; 1 mg·kg−1 single i.p., Scn1a+/− mice
  Temperature threshold for GTCS induced by hyperthermia vs vehicle: significantly elevated
[4]; 80 mg clobazam·kg−1 chow, oral, 60-h recording
  Spontaneous GTCS frequency: significantly reducing
[4]; clobazam 80 mg·kg−1 chow alone or plus CBGA 1400 mg·kg−1 chow
  Survival to P30: neither treatment had any effect
[4]; clobazam 80 mg·kg−1 chow alone or plus CBGA 1400 mg·kg−1 chow, controls 63%
  Proportion of mice displaying GTCS: 35%
[6]; [24]
  Plasma clobazam concentrations on CBGA co-administration: did not affect

## CCCC(CCC)C(=O)O [valproic acid, reference compound]
[18]
  Protection against seizure activity, MES threshold test: 100%
[5]; 300 mg·kg−1, 15 min prior
  Protection against seizure activity, 6-Hz threshold test: 100%

## CCCc1cc(O)c2c(c1)OC(C)(C)[C@@H]1CCC(C)=C[C@@H]21 [Δ^9‐THCV, tetrahydrocannabivarin]
[2]; 3 mg·kg−1 single i.p., Scn1a+/− mice P14–16
  Temperature threshold for GTCS induced by hyperthermia vs vehicle: proconvulsant
[19]
  Effect against PTZ-induced seizures: anticonvulsant effects

## lysophosphatidylinositol [LPI, reference compound]
[11]
  EC80 concentration for GPR55 activation (pERK): 4 μM
